# Data taken from ChEMBL document CHEMBL1134945, “Synthesis and structure-activity relationships of aminoalkylazetidines as ORL1 receptor ligands” (Bioorg Med Chem Lett, 2002).
# Assays:
# [1] = biological target: T1, Nociceptin receptor (Homo sapiens, UniProt P41146); test: Binding affinity at human ORL1 receptor was determined by using [125I]nociceptin radioligand in Chinese hamster ovary (CHO) cell membranes at a concentration of 23 pM
# How it was run: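 Competition binding against [125I]Nociceptin on membranes of CHO cells expressing human ORL1; Ki derived; means of 2–3 independent determinations.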
# [2] = biological target: Kappa-type opioid receptor (Homo sapiens, UniProt P41145); test: Binding affinity at human opioid receptor kappa 1 was determined by using [3H]diprenorphine radioligand in CHO cell membranes at a concentration of 0.31 nM
# Chain of Kappa-type opioid receptor (P41145 whole entry): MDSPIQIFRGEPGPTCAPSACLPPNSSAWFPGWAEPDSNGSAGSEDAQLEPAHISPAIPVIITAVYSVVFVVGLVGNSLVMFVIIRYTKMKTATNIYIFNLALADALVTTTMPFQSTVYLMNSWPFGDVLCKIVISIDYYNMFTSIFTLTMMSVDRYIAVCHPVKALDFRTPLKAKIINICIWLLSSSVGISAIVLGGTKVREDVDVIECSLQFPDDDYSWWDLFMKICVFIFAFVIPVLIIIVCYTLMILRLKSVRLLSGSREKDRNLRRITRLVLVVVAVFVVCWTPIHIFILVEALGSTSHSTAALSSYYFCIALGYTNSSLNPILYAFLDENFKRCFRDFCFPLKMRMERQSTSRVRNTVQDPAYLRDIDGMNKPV
# How it was run: (§1)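 Ki from competition binding with [3H]diprenorphine on membranes of CHO cells expressing the respective human opioid receptor; means of 2–3 independent determinations.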
# [3] = biological target: Mu-type opioid receptor (Homo sapiens, UniProt P35372); test: Binding affinity at human opioid receptor mu 1 was determined by using [3H]diprenorphine radioligand in CHO cell membranes at a concentration of 0.12 nM; how it was run: as §1
# Chain of Mu-type opioid receptor (P35372 whole entry): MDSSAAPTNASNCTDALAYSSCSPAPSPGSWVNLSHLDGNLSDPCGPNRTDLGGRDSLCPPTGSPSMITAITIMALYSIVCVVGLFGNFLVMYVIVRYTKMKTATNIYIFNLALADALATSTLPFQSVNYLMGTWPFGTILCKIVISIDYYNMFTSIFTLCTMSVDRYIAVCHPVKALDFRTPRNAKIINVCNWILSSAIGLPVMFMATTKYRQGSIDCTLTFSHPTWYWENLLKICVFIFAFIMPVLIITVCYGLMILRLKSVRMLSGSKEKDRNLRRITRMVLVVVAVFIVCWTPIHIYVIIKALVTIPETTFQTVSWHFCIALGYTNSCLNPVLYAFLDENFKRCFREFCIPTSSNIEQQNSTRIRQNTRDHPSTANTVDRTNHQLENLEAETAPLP
# [4] = biological target: T2, Delta-type opioid receptor (Homo sapiens, UniProt P41143); test: Binding affinity at human opioid receptor delta 1 was determined by using [3H]diprenorphine radioligand in CHO cell membranes at a concentration of 0.8 nM; how it was run: as §1
# T2 sequence (P41143 whole entry): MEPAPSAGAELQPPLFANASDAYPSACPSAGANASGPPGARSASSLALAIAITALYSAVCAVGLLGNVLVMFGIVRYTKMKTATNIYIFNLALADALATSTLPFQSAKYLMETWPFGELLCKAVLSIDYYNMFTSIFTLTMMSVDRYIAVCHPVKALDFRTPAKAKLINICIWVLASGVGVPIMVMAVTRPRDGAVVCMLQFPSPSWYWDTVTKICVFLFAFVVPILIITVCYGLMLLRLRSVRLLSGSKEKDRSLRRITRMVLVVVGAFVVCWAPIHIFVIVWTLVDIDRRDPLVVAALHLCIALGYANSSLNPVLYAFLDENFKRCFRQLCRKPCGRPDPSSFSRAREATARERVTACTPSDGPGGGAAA
# [5] = biological target: T1, Nociceptin receptor; test: Functional [35S]GTP-gamma-S, binding for human ORL1 receptor carried out in CHO cell membranes.; assay type: cell-based; conditions: filed as agonist
# How it was run: (§2)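 [35S]GTPγS binding on membranes of CHO cells expressing human ORL1, 1 h incubation before assay start. Agonist: raises [35S]GTPγS binding. Antagonist: no effect on basal binding but blocks the Nociceptin-induced rise.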
# [6] = biological target: T2, Delta-type opioid receptor; test: Binding affinity at human Opioid receptor delta 1 was determined by using [3H]diprenorphine radioligand in CHO cell membranes at a concentration of 0.8 nM; how it was run: as §1
# [7] = biological target: T1, Nociceptin receptor; test: Compound was evaluated for functional [35S]GTP-gamma-S, binding for human ORL1 receptor carried out in CHO cell membranes; Compound acts as Antagonist; assay type: cell-based; conditions: filed as antagonist; how it was run: as §2
# [8] = biological target: T1, Nociceptin receptor; test: Concentration of compound that inhibits the binding of human ORL1 receptor in CHO cell membranes in the presence of [125I]nociceptin radioligand at a concentration of 10 uM
# [9] = biological target: T1, Nociceptin receptor; test: Compound was evaluated for functional [35S]GTP-gamma-S, binding for human ORL1 receptor carried out in CHO cell membranes; Compound acts as Agonist; assay type: cell-based; conditions: filed as agonist; how it was run: as §2
# T1 sequence (P41146 whole entry): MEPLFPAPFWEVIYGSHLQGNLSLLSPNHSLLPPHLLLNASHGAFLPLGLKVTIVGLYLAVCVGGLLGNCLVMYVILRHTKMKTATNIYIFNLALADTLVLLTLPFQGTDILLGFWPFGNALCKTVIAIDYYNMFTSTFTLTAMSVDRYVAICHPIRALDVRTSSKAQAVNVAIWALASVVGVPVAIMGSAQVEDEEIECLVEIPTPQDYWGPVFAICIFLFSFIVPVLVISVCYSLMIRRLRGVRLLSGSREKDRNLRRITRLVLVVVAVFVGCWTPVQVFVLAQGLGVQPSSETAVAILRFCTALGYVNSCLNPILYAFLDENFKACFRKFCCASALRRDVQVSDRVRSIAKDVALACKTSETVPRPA
SMILES,Ki [1] [nM],Ki [2] [nM],Ki [3] [nM],Ki [4] [nM],Activity [5],Ki [6] [nM],Activity [7],inhibition [8] [%],Activity [9]
CCCC(c1ccccc1)N1CC[C@H]1[C@@H](N)c1cccc(Cl)c1 (stereo not given in full),367,2940,4130,10100,–,–,–,–,–
CCCCC(CCCC)N1CC[C@H]1[C@@H](N)c1cccc(Cl)c1,1340,4260,9670,31800,–,–,–,–,–
CC(c1ccccc1)N1CC[C@H]1[C@@H](N)c1cccc(Cl)c1 (stereo not given in full),1060,4100,10600,39100,–,–,–,–,–
CCCCC(c1ccccc1)N1CC[C@H]1[C@H](N)c1cccc(Cl)c1 (stereo not given in full),30,3430,1810,8050,Agonist,–,–,–,–
N[C@H](c1cccc(C(F)(F)F)c1)[C@H]1CCN1C(c1ccccc1)c1ccccc1,14,641,516,3310,Agonist,–,–,–,–
N[C@@H](c1cccc(C(F)(F)F)c1)[C@@H]1CCN1C(c1ccccc1)c1ccccc1 (stereo in doubt; (+)-1a) [listing 1 of 2 here],–,–,–,–,Agonist,–,–,–,–
N[C@H](c1cccc(Cl)c1)[C@@H]1CCN1C(c1cccc(F)c1)c1cccc(F)c1,64,3530,4320,4790,Agonist,–,–,–,–
N[C@H](c1cccc(Cl)c1)[C@@H]1CCN1C(c1cccc(C(F)(F)F)c1)c1cccc(C(F)(F)F)c1,2590,–,–,–,–,–,–,–,–
CCC(c1ccccc1)N1CC[C@H]1[C@@H](N)c1cccc(Cl)c1 (stereo not given in full),570,13100,8070,22400,–,–,–,–,–
CCCC(c1ccccc1)N1CC[C@H]1[C@H](N)c1cccc(Cl)c1 (stereo not given in full),79,7170,6020,16500,Agonist,–,–,–,–
N[C@H](c1cccc(Cl)c1)[C@@H]1CCN1C(c1ccc(Cl)cc1)c1ccc(Cl)cc1,3220,3250,3450,5010,–,–,–,–,–
N[C@@H](c1cccc(C(F)(F)F)c1)[C@@H]1CCN1C(c1ccccc1)c1ccccc1 (stereo in doubt; (+)-1a) [listing 2 of 2 here],236,3570,6090,11000,–,–,–,–,–
N[C@H](c1cccc(Cl)c1)[C@@H]1CCN1C(c1ccc(F)cc1)c1ccc(F)cc1,684,2240,2180,7430,–,–,–,–,–
N[C@@H](c1cc(F)cc(F)c1)[C@@H]1CCN1C(c1ccccc1)c1ccccc1,105,4010,4250,9530,Agonist,–,–,–,–
N[C@@H](c1ccc(Oc2ccccc2)cc1)[C@@H]1CCN1C(c1ccccc1)c1ccccc1,7220,2770,5400,7720,–,–,–,–,–
N[C@@H](c1cccc(F)c1)[C@@H]1CCN1C(c1ccccc1)c1ccccc1,191,997,1770,2920,Agonist,–,–,–,–
N[C@@H](c1cccc(Cl)c1)[C@@H]1CCN1C(c1ccccc1)c1ccccc1,37,1230,1650,8340,–,–,–,–,–
CCCCCC(c1ccccc1)N1CC[C@H]1[C@@H](N)c1cccc(Cl)c1 (stereo not given in full),772,3910,2150,7580,–,–,–,–,–
N[C@@H](c1ccc(Cl)cc1)[C@@H]1CCN1C(c1ccccc1)c1ccccc1,152,607,586,1440,Agonist,–,–,–,–

SMILES,Ki [1] [nM],Ki [2] [nM],Ki [3] [nM],Ki [4] [nM],Activity [5],Ki [6] [nM],Activity [7],inhibition [8] [%],Activity [9]
CCCCCC(c1ccccc1)N1CC[C@H]1[C@H](N)c1cccc(Cl)c1 (stereo not given in full),34,2990,1940,5960,–,–,–,–,–
CCCCCCC(c1ccccc1)N1CC[C@H]1[C@H](N)c1cccc(Cl)c1 (stereo not given in full),185,2860,1490,–,–,3910,Antagonist,–,–
CCCCC(c1cccc(F)c1)N1CC[C@H]1[C@@H](N)c1cccc(Cl)c1 (stereo not given in full),680,4120,4700,12300,–,–,–,–,–
N[C@H](c1cccc(Cl)c1)[C@@H]1CCN1C(c1ccc(Br)cc1)c1ccc(Br)cc1,2530,1480,2500,4990,–,–,–,–,–
N[C@@H](c1cccc(C(F)(F)F)c1)[C@@H]1CCN1C(c1ccccc1)c1ccccc1 (stereo in doubt; (+\-)-1) [listing 1 of 2 here],–,–,–,–,Agonist,–,–,–,–
CCCCC(c1cc(F)cc(F)c1)N1CC[C@H]1[C@@H](N)c1cccc(Cl)c1 (stereo not given in full),347,6490,5550,9370,–,–,–,–,–
COc1cccc([C@H](N)[C@@H]2CCN2C(c2ccccc2)c2ccccc2)c1,–,–,–,–,–,–,–,45,–
COc1ccc([C@H](N)[C@@H]2CCN2C(c2ccccc2)c2ccccc2)cc1,198,1340,865,2920,–,–,–,–,–
Cc1cccc([C@H](N)[C@@H]2CCN2C(c2ccccc2)c2ccccc2)c1,–,–,–,–,–,–,–,3,–
N[C@H](c1cccc(Cl)c1)[C@@H]1CCN1C(c1cccc(Cl)c1)c1cccc(Cl)c1,420,6040,7160,2710,Agonist,–,–,–,–
CCCCC(c1cc(F)cc(F)c1)N1CC[C@H]1[C@H](N)c1cccc(Cl)c1 (stereo not given in full),49,4220,3980,11200,–,–,–,–,Agonist
N[C@@H](c1cccc(C(F)(F)F)c1)[C@@H]1CCN1C(c1ccccc1)c1ccccc1 (stereo in doubt; (+\-)-1) [listing 2 of 2 here],31,1630,1970,6090,–,–,–,–,–
Cc1ccc(C(c2ccc(C)cc2)N2CC[C@H]2[C@H](N)c2cccc(Cl)c2)cc1,1140,1840,801,5010,–,–,–,–,–
Cc1ccc([C@H](N)[C@@H]2CCN2C(c2ccccc2)c2ccccc2)cc1F,58,150,152,634,Agonist,–,–,–,–
CCCCCCC(c1ccccc1)N1CC[C@H]1[C@@H](N)c1cccc(Cl)c1 (stereo not given in full),1020,1940,1590,4980,–,–,–,–,–
CCCCC(c1ccccc1)N1CC[C@H]1[C@@H](N)c1cccc(Cl)c1 (stereo not given in full),745,3680,2250,8820,–,–,–,–,–
CCCCC(c1cccc(F)c1)N1CC[C@H]1[C@H](N)c1cccc(Cl)c1 (stereo not given in full),26,2130,1600,8710,Agonist,–,–,–,–
CCC(c1ccccc1)N1CC[C@H]1[C@H](N)c1cccc(Cl)c1 (stereo not given in full),94,7720,7220,22400,Agonist,–,–,–,–
Cc1ccc([C@H](N)[C@@H]2CCN2C(c2ccccc2)c2ccccc2)cc1,94,660,488,1860,–,–,–,–,–
